Measured values published in ChEMBL document CHEMBL1821594, “Synthesis and anticancer evaluation of novel 2-cyclopropylimidazo[2,1-b][1,3,4]-thiadiazole derivatives” (2011).

Tests used:
Type in all cases: functional
786-0 = assay: Antitumor activity against human 786-0 cells after 48 hrs by SRB assay; details: 786-0, 48 h
Outline: (§1)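 Cells grown in RPMI 1640 with 5% FBS and 2 mM L-glutamine and seeded at 5000–40,000 cells/well according to doubling time. They were preincubated 24 h at 37 °C, 5% CO2, then exposed to DMSO-solubilized compound for 48 h. Adherent cells were fixed with cold TCA (10% final), suspension cells with 16% final. Stained with 0.4% SRB; absorbance at 515 nm. Percent growth calculated against time-zero and control plates.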

SF-539 = assay: Antitumor activity against human SF539 cells after 48 hrs by SRB assay; details: SF-539, 48 h; outline: as §1
NCI-H226 = assay: Antitumor activity against human NCI-H226 cells after 48 hrs by SRB assay; details: NCI-H226, 48 h; outline: as §1
HL-60(TB) = assay: Antitumor activity against human HL-60(TB) cells after 48 hrs by SRB assay; details: HL-60, 48 h
Outline: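 NCI-60 protocol: cells in RPMI 1640 with 5% FBS and 2 mM glutamine, preincubated 24 h at 37 °C with 5% CO2. Compounds from DMSO stock, tested at 10^-5 M single dose or five 10-fold doses, for 48 h. Suspension cells fixed in settled form (16% TCA final), then SRB stained and read at 515 nm. % growth is calculated against time-zero and control plates; GI50, TGI and LC50 are derived.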

KM12 = assay: Antitumor activity against human KM12 cells after 48 hrs by SRB assay; details: KM12, 48 h; outline: as §1
HOP-62 = assay: Antitumor activity against human HOP62 cells after 48 hrs by SRB assay; details: HOP-62, 48 h; outline: as §1
UACC-257 = assay: Antitumor activity against human UACC257 cells after 48 hrs by SRB assay; details: UACC-257, 48 h
Outline: (§2)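 NCI-60 protocol. Cells were grown in RPMI 1640 with 5% FBS and 2 mM L-glutamine, plated at 5000–40,000 cells/well, and preincubated 24 h at 37 °C, 5% CO2. Time-zero plates were TCA-fixed. Compounds were in DMSO and incubated 48 h. Fixation used cold TCA (final 16% for suspension SR; final 10% for adherent lines 2-7). Plates were stained with 0.4% SRB in 1% acetic acid, solubilized in 10 mM Tris base, and read at 515 nm. Percent growth was calculated from Tz, C and Ti.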

SK-MEL-2 = assay: Antitumor activity against human SK-MEL-2 cells after 48 hrs by SRB assay; details: SK-MEL-2, 48 h; outline: as §1
SNB-75 = assay: Antitumor activity against human SNB75 cells after 48 hrs by SRB assay; details: SNB-75, 48 h; outline: as §1
T47D = assay: Antitumor activity against human T47D cells after 48 hrs by SRB assay; outline: as §2
OVCAR-8 = assay: Antitumor activity against human OVCAR8 cells after 48 hrs by SRB assay; details: OVCAR-8, 48 h; outline: as §1
SK-OV-3 = assay: Antitumor activity against human SKOV3 cells after 48 hrs by SRB assay; details: SK-OV-3, 48 h; outline: as §1
SF-268 = assay: Antitumor activity against human SF268 cells after 48 hrs by SRB assay; details: SF-268, 48 h; outline: as §1
IGROV-1 = assay: Antitumor activity against human IGROV1 cells after 48 hrs by SRB assay; details: IGROV-1, 48 h; outline: as §1
U-251 = assay: Antitumor activity against human U251 cells after 48 hrs by SRB assay; details: U-251, 48 h; outline: as §2
NCI/ADR-RES = assay: Antitumor activity against human NCI/ADR-RES cells after 48 hrs by SRB assay; outline: as §1
NCI-H322M = assay: Antitumor activity against human NCI-H322M cells after 48 hrs by SRB assay; outline: as §1
HCC 2998 = assay: Antitumor activity against human HCC2998 cells after 48 hrs by SRB assay; details: HCC 2998, 48 h; outline: as §1
COLO 205 = assay: Antitumor activity against human COLO205 cells after 48 hrs by SRB assay; details: COLO 205, 48 h; outline: as §1
OVCAR-5 = assay: Antitumor activity against human OVCAR5 cells after 48 hrs by SRB assay; details: OVCAR-5, 48 h; outline: as §1
SF-295 = assay: Antitumor activity against human SF295 cells after 48 hrs by SRB assay; details: SF-295, 48 h; outline: as §1
MDA-MB-468 = assay: Antitumor activity against human MDA-MB-468 cells after 48 hrs by SRB assay; details: MDA-MB-468, 48 h; outline: as §1
SR = assay: Antitumor activity against human SR cells after 48 hrs by SRB assay; outline: as §2
DU-145 = assay: Antitumor activity against human DU145 cells after 48 hrs by SRB assay; details: DU-145, 48 h; outline: as §1
UO-31 = assay: Antitumor activity against human UO31 cells after 48 hrs by SRB assay; details: UO-31, 48 h; outline: as §2
A498 = assay: Antitumor activity against human A498 cells after 48 hrs by SRB assay; details: A498, 48 h; outline: as §1
HOP-92 = assay: Antitumor activity against human HOP92 cells after 48 hrs by SRB assay; details: HOP-92, 48 h; outline: as §1
[1] = read-out: LC50 (the source's name)

`Clc1ccc(-c2nc3sc(C4CC4)nn3c2Br)cc1` was tested, and the GI50 (786-0) was 13.6 µM, the TGI (786-0) was over 100 µM and the CC50 (786-0; [1]) was over 100 µM. The GI50 (SF-539) was 6.78 µM, the TGI (SF-539) was over 100 µM and the CC50 (SF-539; [1]) was over 100 µM. It also gave a GI50 (NCI-H226) of 4.99 µM, a TGI (NCI-H226) of over 100 µM and a CC50 (NCI-H226; [1]) of over 100 µM. For the same molecule, the GI50 (HL-60(TB)) was 3.34 µM, the TGI (HL-60(TB)) was over 100 µM and the CC50 (HL-60(TB); [1]) was over 100 µM. For the same molecule, the GI50 (KM12) was 3.77 µM, the TGI (KM12) was over 100 µM and the CC50 (KM12; [1]) was over 100 µM. It also gave a GI50 (HOP-62) of 38.1 µM, a TGI (HOP-62) of over 100 µM and a CC50 (HOP-62; [1]) of over 100 µM. For the same molecule, the GI50 (UACC-257) was 4.14 µM, the TGI (UACC-257) was over 100 µM and the CC50 (UACC-257; [1]) was over 100 µM. For the same molecule, the GI50 (SK-MEL-2) was 11 µM, the TGI (SK-MEL-2) was 59.3 µM and the CC50 (SK-MEL-2; [1]) was over 100 µM. For the same molecule, the GI50 (SNB-75) was 12.2 µM, the TGI (SNB-75) was 51.9 µM and the CC50 (SNB-75; [1]) was over 100 µM. It also gave a GI50 (T47D) of 4.49 µM, a TGI (T47D) of 73.5 µM and a CC50 (T47D; [1]) of over 100 µM. It also gave a GI50 (OVCAR-8) of 5.76 µM, a TGI (OVCAR-8) of over 100 µM and a CC50 (OVCAR-8; [1]) of over 100 µM. For the same molecule, the GI50 (SK-OV-3) was 35 µM, the TGI (SK-OV-3) was over 100 µM and the CC50 (SK-OV-3; [1]) was over 100 µM. The GI50 (SF-268) was 19.3 µM, the TGI (SF-268) was over 100 µM and the CC50 (SF-268; [1]) was over 100 µM. The GI50 (IGROV-1) was 17.3 µM, the TGI (IGROV-1) was over 100 µM and the CC50 (IGROV-1; [1]) was over 100 µM. It also gave a GI50 (U-251) of 4.29 µM, a TGI (U-251) of over 100 µM and a CC50 (U-251; [1]) of over 100 µM. For the same molecule, the GI50 (NCI/ADR-RES) was 4.18 µM, the TGI (NCI/ADR-RES) was over 100 µM and the CC50 (NCI/ADR-RES; [1]) was over 100 µM. For the same molecule, the GI50 (NCI-H322M) was 43.4 µM, the TGI (NCI-H322M) was over 100 µM and the CC50 (NCI-H322M; [1]) was over 100 µM. For the same molecule, the GI50 (HCC 2998) was 8.19 µM, the TGI (HCC 2998) was over 100 µM and the CC50 (HCC 2998; [1]) was over 100 µM. The GI50 (COLO 205) was 7.23 µM, the TGI (COLO 205) was over 100 µM and the CC50 (COLO 205; [1]) was over 100 µM. It also gave a GI50 (OVCAR-5) of 31.9 µM, a TGI (OVCAR-5) of over 100 µM and a CC50 (OVCAR-5; [1]) of over 100 µM. It also gave a GI50 (SF-295) of 5.04 µM, a TGI (SF-295) of over 100 µM and a CC50 (SF-295; [1]) of over 100 µM. For the same molecule, the GI50 (MDA-MB-468) was 2.95 µM, the TGI (MDA-MB-468) was over 100 µM and the CC50 (MDA-MB-468; [1]) was over 100 µM. It also gave a GI50 (SR) of 2.9 µM, a TGI (SR) of over 100 µM and a CC50 (SR; [1]) of over 100 µM. For the same molecule, the GI50 (DU-145) was 19.2 µM, the TGI (DU-145) was over 100 µM and the CC50 (DU-145; [1]) was over 100 µM. It also gave a GI50 (UO-31) of 16.4 µM, a TGI (UO-31) of over 100 µM and a CC50 (UO-31; [1]) of over 100 µM. It also gave a GI50 (A498) of 30.8 µM, a TGI (A498) of over 100 µM and a CC50 (A498; [1]) of over 100 µM. It also gave a GI50 (HOP-92) of 5.59 µM, a TGI (HOP-92) of 37.9 µM and a CC50 (HOP-92; [1]) of over 100 µM.
